According to ChEMBL document CHEMBL1250463, “N(epsilon)-Modified lysine containing inhibitors for SIRT1 and SIRT2” (Bioorg Med Chem, 2010):

Legend:
[1] = molecular target: T1, NAD-dependent protein deacetylase sirtuin-1 (Homo sapiens) (UniProt Q96EB6); experiment: Inhibition of GST-SIRT1 at 200 uM after 1 hr by Fluor de Lys fluorescence assay
T1 sequence (whole entry): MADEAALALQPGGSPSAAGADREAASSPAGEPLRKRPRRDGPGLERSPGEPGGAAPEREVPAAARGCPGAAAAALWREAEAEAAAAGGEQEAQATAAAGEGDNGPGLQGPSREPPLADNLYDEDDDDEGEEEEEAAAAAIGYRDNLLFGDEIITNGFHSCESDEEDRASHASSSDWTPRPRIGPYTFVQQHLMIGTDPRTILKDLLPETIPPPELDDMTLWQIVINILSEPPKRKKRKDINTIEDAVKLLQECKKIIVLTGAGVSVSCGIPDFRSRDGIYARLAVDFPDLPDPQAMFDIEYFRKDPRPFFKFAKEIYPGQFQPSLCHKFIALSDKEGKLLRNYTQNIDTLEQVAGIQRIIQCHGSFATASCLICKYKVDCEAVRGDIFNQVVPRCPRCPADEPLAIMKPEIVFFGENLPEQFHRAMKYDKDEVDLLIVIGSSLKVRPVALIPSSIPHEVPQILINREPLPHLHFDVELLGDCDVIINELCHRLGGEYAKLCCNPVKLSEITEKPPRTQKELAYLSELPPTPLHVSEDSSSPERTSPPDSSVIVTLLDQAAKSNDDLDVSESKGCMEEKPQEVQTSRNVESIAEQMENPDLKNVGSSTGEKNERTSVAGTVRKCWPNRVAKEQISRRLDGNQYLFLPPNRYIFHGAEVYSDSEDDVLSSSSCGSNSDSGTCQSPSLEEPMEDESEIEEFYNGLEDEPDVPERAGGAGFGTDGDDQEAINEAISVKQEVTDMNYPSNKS
Outline: (§1)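 Recombinant GST-SIRT1 with Fluor de Lys acetylated SIRT1 peptide substrate at 70% of its Km, plus NAD+, in HDAC assay buffer with 1 mg/ml BSA. Buffer, substrate, NAD+ and compound in DMSO (2.5 in 50 total) were preincubated 5 min at rt. Enzyme addition started the reaction, run 1 h at 37 °C. Developer plus 2 mM nicotinamide was then added for 45 min at 37 °C before fluorescence read-out.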

[2] = molecular target: T2, NAD-dependent protein deacetylase sirtuin-2 (Homo sapiens) (UniProt Q8IXJ6); experiment: Inhibition of GST-SIRT2 at 200 uM after 1 hr by Fluor de Lys fluorescence assay
T2 sequence (whole entry): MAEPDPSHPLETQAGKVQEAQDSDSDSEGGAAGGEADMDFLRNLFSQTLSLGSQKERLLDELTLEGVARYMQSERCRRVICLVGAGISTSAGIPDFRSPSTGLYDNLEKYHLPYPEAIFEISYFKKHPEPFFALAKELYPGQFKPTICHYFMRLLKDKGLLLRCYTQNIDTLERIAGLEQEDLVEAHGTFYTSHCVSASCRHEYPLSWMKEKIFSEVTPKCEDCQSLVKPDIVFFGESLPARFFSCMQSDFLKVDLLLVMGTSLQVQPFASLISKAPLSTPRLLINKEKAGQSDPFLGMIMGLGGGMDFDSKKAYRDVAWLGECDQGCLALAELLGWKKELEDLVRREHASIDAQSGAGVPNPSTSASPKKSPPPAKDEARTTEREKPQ
Outline: (§2)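 Recombinant GST-SIRT2 with Fluor de Lys acetylated SIRT2 peptide substrate at 70% of its Km, plus NAD+, in HDAC assay buffer with 1 mg/ml BSA. Compound or DMSO was preincubated 5 min at rt with buffer, substrate and NAD+. Enzyme was added to start the reaction, run 1 h at 37 °C. Developer with 2 mM nicotinamide followed for 45 min at 37 °C, then fluorescence was read.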

[3] = molecular target: T3, NAD-dependent protein deacetylase sirtuin-1 (Homo sapiens, UniProt Q96EB6); experiment: Inhibition of GST-SIRT1 after 1 hr by Fluor de Lys fluorescence assay; outline: as §1
T3 sequence (Q96EB6 whole entry): T1 sequence (whole entry)

[4] = molecular target: T4, NAD-dependent protein deacetylase sirtuin-2 (Homo sapiens, UniProt Q8IXJ6); experiment: Inhibition of GST-SIRT2 after 1 hr by Fluor de Lys fluorescence assay; outline: as §2
T4 sequence (Q8IXJ6 whole entry): T2 sequence (whole entry)

| SMILES | inhibition [1] [%] | inhibition [2] [%] | IC50 [3] [µM] | IC50 [4] [µM] |
| --- | --- | --- | --- | --- |
| CC(=O)N[C@@H](C)C(=O)N[C@@H](CCCCNC(=O)CC(C)C)C(=O)N[C@@H](C)C(=O)O | 94 | 76 | 12 | 30 |
| CNC(=O)[C@H](C)NC(=O)[C@H](CCCCNC(=O)c1ccc(N(C)C)cc1)NC(=O)[C@H](C)NC(C)=O | 39 | 34 | – | – |
| CC(=O)N[C@@H](C)C(=O)N[C@@H](CCCCNC(C)=S)C(=O)N[C@@H](C)C(=O)O | 100 | 96 | 0.24 | 9.8 |
| CC(=O)N[C@@H](C)C(=O)N[C@@H](CCCCNC(=S)CC(C)C)C(=O)N[C@@H](C)C(=O)O | 100 | 99 | 0.7 | 3.6 |
| C/C=C/C(=O)NCCCC[C@H](NC(=O)[C@H](C)NC(C)=O)C(=O)N[C@@H](C)C(=O)OC | 20 | 9 | – | – |
| COC(=O)[C@H](C)NC(=O)[C@H](CCCCNC(=O)OCc1ccccc1)NC(=O)[C@H](C)NC(C)=O | 11 | 3 | – | – |
| COC(=O)[C@H](C)NC(=O)[C@H](CCCCNC(=O)C1=CCCCC1)NC(=O)[C@H](C)NC(C)=O | 33 | 54 | – | 129 |
| COC(=O)[C@H](C)NC(=O)[C@H](CCCCNS(C)(=O)=O)NC(=O)[C@H](C)NC(C)=O | 17 | 8 | – | – |
| COC(=O)[C@H](C)NC(=O)[C@H](CCCCNC(C)=O)NC(=O)[C@H](C)NC(C)=O | 39 | 57 | 268 | 180 |
| CNC(=O)[C@H](C)NC(=O)[C@H](CCCCNC(C)=O)NC(=O)[C@H](C)NC(C)=O | 66 | 68 | 88 | 60 |
| CP(C)(=S)NCCCC[C@H](NC(=O)OCc1ccccc1)C(=O)Nc1ccccc1 | 10 | 27 | – | – |
| CC(=[Se])NCCCC[C@H](NC(=O)OCc1ccccc1)C(=O)Nc1ccccc1 | 98 | 99 | 1.8 | 2.7 |
| CC(=O)NCCCC[C@H](NC(=O)[C@H](C)NC(C)=O)C(=O)N[C@@H](C)C(=O)O | 62 | 42 | 122 | 223 |
| C/C=C(\C)C(=O)NCCCC[C@H](NC(=O)[C@H](C)NC(C)=O)C(=O)N[C@@H](C)C(=O)OC | 39 | 39 | – | – |
| COC(=O)[C@H](C)NC(=O)[C@H](CCCCNC(=O)CBr)NC(=O)[C@H](C)NC(C)=O | 48 | 16 | 1770 | – |
| CC(C)(C)OC(=O)NCCCC[C@H](NC(=O)OCc1ccccc1)C(=O)Nc1ccccc1 | 6 | 13 | – | – |
| COC(=O)[C@H](C)NC(=O)[C@H](CCCCNC(=O)CCl)NC(=O)[C@H](C)NC(C)=O | 19 | 8 | – | – |
| COC(=O)[C@H](C)NC(=O)[C@H](CCCCNS(=O)(=O)C(F)(F)F)NC(=O)[C@H](C)NC(C)=O | 15 | 4 | – | – |

| SMILES | inhibition [1] [%] | inhibition [2] [%] | IC50 [3] [µM] | IC50 [4] [µM] |
| --- | --- | --- | --- | --- |
| CC(=O)N[C@@H](C)C(=O)N[C@@H](CCCCNC(=O)/C=C(/C)C(F)(F)F)C(=O)N[C@@H](C)C(=O)O | 33 | 20 | – | – |
| COC(=O)[C@H](C)NC(=O)[C@H](CCCCNC(=O)c1cccnc1)NC(=O)[C@H](C)NC(C)=O | 9 | 2 | – | – |
| COC(=O)[C@H](C)NC(=O)[C@H](CCCCNS(=O)(=O)c1ccc([N+](=O)[O-])cc1)NC(=O)[C@H](C)NC(C)=O | 0 | 5 | – | – |
| COC(=O)[C@H](C)NC(=O)[C@H](CCCCNS(=O)(=O)c1ccc(C)cc1)NC(=O)[C@H](C)NC(C)=O | 1 | 0 | – | – |
| CNC(=O)[C@H](C)NC(=O)[C@H](CCCCNC(=O)C=C(C)C)NC(=O)[C@H](C)NC(C)=O | 96 | 95 | 6.1 | 23 |
| CNC(=O)[C@H](C)NC(=O)[C@H](CCCCNC(=O)C(C)(C)C)NC(=O)[C@H](C)NC(C)=O | 82 | 77 | 40 | 66 |
| COC(=O)[C@H](C)NC(=O)[C@H](CCCCNC(=O)Cc1cccnc1)NC(=O)[C@H](C)NC(C)=O | 10 | 0 | – | – |
| CNC(=O)[C@H](C)NC(=O)[C@H](CCCCNC(=O)c1ccc[nH]1)NC(=O)[C@H](C)NC(C)=O | 36 | 26 | – | – |
| COC(=O)[C@H](C)NC(=O)[C@H](CCCCNC(=O)c1ccccn1)NC(=O)[C@H](C)NC(C)=O | 4 | 0 | – | – |
| COC(=O)NCCCC[C@H](NC(=O)[C@H](C)NC(C)=O)C(=O)N[C@@H](C)C(=O)OC | 8 | 0 | – | – |
| COC(=O)[C@H](C)NC(=O)[C@H](CCCCNC(=O)C(C)(C)C)NC(=O)[C@H](C)NC(C)=O | 53 | 52 | 223 | 338 |
| CC(=O)N[C@@H](C)C(=O)N[C@@H](CCCCNC(=O)C=C(C)C)C(=O)N[C@@H](C)C(=O)O | 95 | 52 | 11 | 77 |
| COC(=O)[C@H](C)NC(=O)[C@H](CCCCNC(=O)C=C(C)C)NC(=O)[C@H](C)NC(C)=O | 78 | 74 | 46 | 69 |
| COC(=O)[C@H](C)NC(=O)[C@H](CCCCNC(=O)c1ccccc1)NC(=O)[C@H](C)NC(C)=O | 12 | 14 | – | – |
| CC(=O)N[C@@H](C)C(=O)N[C@@H](CCCCNC(C)=[Se])C(=O)N[C@@H](C)C(=O)O | 100 | 97 | 0.37 | 7.2 |
| COC(=O)[C@H](C)NC(=O)[C@H](CCCCNC(=O)Cc1ccccn1)NC(=O)[C@H](C)NC(C)=O | 26 | 21 | – | – |
| CNC(=O)[C@H](C)NC(=O)[C@H](CCCCNC(=O)c1cccn1C)NC(=O)[C@H](C)NC(C)=O | 23 | 41 | – | – |
| COC(=O)[C@H](C)NC(=O)[C@H](CCCCNC(=O)N(C)C)NC(=O)[C@H](C)NC(C)=O | 24 | 13 | – | – |
